Assay results taken from ChEMBL document CHEMBL1909618, “Non-steroidal dissociated glucocorticoid agonists: indoles as A-ring mimetics and function-regulating pharmacophores” (Bioorg Med Chem Lett, 2011).

Tests used:
Mus musculus = experiment: Antiinflammatory activity in mouse plasma assessed as inhibition of LPS-induced TNFalpha production at 10 mg/kg, po administered 1 hr before LPS challenge measured after 1 hr; type: functional
Outline: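 Mice received compound orally in Cremophor RH 1 h before LPS challenge. Plasma TNF-α was measured 1 h after challenge. n = 8 per group; doses were 3 and 10 mg/kg.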

Progesterone receptor = molecular target: T1, Progesterone receptor (Homo sapiens, UniProt P06401); experiment: Displacement of tetramethylrhodamine-labeled RU-486 from human recombinant progesterone receptor expressed in baculovirus infected insect cells by fluorescence polarization assay
T1 sequence (P06401 whole entry): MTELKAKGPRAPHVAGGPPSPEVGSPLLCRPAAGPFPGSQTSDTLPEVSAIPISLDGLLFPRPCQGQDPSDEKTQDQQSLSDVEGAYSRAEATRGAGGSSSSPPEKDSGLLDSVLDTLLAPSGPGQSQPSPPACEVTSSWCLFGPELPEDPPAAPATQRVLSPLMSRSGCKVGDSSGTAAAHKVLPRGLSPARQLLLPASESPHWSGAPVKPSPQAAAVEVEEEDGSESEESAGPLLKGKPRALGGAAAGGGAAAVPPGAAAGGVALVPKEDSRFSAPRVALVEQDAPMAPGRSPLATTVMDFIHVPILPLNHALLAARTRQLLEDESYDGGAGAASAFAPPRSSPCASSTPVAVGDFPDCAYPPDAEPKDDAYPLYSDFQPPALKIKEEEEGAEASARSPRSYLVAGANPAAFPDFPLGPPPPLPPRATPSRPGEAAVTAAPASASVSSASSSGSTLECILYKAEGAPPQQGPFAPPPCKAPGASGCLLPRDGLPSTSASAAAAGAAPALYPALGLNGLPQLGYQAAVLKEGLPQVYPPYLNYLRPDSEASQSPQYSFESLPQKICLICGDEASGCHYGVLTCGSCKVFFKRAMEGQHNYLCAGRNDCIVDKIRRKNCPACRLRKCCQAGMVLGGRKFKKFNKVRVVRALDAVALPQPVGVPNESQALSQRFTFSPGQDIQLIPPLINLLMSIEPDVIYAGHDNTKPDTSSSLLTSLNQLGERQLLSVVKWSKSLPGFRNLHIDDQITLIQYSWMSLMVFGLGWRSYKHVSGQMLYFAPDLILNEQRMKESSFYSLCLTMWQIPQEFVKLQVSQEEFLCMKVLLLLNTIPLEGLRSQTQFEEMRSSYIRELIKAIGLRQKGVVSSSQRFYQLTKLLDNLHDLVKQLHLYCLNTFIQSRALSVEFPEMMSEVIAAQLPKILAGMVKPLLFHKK
Outline: (§1)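 Fluorescence polarization competition assays with recombinant human receptors in lysates of baculovirus-infected insect cells. Reactions contained 1% DMSO and ran 1 h at room temperature.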

Glucocorticoid receptor = molecular target: T2, Glucocorticoid receptor (Homo sapiens, UniProt P04150); experiment: Agonist activity at glucocorticoid receptor in HFF assessed as inhibition of IL1-induced IL-6 production after 18 to 24 hrs; type: functional
T2 sequence (P04150 whole entry): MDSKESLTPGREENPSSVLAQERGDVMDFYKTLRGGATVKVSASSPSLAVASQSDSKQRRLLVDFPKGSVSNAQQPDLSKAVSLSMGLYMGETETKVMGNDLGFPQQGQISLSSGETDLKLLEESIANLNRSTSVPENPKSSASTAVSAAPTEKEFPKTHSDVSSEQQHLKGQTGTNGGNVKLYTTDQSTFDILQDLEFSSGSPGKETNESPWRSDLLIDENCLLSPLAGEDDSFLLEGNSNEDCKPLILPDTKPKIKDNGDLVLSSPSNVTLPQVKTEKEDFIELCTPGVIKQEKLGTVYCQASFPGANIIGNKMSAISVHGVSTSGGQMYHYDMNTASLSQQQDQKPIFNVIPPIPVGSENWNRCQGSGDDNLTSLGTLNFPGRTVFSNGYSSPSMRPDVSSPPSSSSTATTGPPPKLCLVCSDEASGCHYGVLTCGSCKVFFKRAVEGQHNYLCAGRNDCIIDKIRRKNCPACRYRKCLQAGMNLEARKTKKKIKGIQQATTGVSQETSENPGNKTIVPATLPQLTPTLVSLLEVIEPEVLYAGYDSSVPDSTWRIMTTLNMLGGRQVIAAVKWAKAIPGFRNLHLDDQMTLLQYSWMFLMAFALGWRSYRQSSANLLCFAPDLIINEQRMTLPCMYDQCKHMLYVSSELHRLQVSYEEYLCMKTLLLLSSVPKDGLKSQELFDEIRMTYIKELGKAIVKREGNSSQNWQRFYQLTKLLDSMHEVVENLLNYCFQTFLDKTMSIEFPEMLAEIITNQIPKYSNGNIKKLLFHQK

[1] = molecular target: T3, Glucocorticoid receptor (Homo sapiens) (UniProt P04150); experiment: Transactivation activity of glucocorticoid receptor in HFF assessed as induction of aromatase activity by measuring beta-estradiol activity after 18 to 24 hrs by ELISA relative to Dexamethasone
T3 sequence (whole entry): T2 sequence (P04150 whole entry)

[2] = molecular target: T4, Mineralocorticoid receptor (Homo sapiens, UniProt P08235); experiment: Displacement of tetramethylrhodamine-labeled Dexamethasone from human recombinant mineralocorticoid receptor expressed in baculovirus infected insect cells by fluorescence polarization assay; outline: as §1
T4 sequence (P08235 whole entry): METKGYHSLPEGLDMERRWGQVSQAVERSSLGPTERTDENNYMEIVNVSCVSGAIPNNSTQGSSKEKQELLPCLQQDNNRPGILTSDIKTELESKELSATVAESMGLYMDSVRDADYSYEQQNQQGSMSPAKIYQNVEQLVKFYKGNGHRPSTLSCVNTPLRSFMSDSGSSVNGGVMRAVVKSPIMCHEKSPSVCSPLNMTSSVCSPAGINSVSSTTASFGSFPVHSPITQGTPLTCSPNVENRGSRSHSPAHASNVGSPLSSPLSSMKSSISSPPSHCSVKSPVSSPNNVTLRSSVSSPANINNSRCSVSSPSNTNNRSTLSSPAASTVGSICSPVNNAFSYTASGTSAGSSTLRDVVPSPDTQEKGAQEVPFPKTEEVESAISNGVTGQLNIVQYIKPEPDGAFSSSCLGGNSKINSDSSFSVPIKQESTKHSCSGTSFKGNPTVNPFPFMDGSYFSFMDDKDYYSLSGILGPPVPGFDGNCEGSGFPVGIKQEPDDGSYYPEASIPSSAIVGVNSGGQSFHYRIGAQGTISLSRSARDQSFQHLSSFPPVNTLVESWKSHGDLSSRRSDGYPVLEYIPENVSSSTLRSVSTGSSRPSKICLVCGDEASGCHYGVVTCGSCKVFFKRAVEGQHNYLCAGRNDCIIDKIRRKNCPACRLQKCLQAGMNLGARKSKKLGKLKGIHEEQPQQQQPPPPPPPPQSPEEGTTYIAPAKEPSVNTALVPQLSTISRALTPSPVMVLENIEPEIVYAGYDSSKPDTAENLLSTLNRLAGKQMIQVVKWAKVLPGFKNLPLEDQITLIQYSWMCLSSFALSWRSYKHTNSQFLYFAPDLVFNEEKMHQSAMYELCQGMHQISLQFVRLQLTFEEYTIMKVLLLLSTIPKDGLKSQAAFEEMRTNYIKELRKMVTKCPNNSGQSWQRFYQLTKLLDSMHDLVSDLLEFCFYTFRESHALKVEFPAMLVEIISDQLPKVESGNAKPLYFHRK

IC50 (Progesterone receptor) [nM]	IC50 (Glucocorticoid receptor) [nM]	Efficacy [1] [%]	IC50 [2] [nM]	Structure (SMILES)	inhibition in vivo at 10 mg/kg (Mus musculus) [%]
207	6	98	190	COc1ccc(F)cc1C(C)(C)C[C@@](O)(Cc1cc2ccccc2[nH]1)C(F)(F)F	35
745	28	74	230	CC(C)(C[C@@](O)(Cc1cc2ccc(C#N)cc2[nH]1)C(F)(F)F)c1cc(S(C)(=O)=O)cc2c1OCC2	88
